In brackets after ≈: the same amount, converted by molar mass. Activity calls are given as the source filed them. No cut-off for these calls is given here.
Key:
Format in all cases: functional
Staphylococcus aureus [1] = experiment: Ratio of MBC to MIC against Staphylococcus aureus MTCC 96
Micrococcus luteus [2] = experiment: Ratio of MBC to MIC against Micrococcus luteus MTCC 2470
Micrococcus luteus [3] = experiment: Antibacterial activity against Micrococcus luteus MTCC 2470 assessed as inhibition of bacterial growth incubated for 24 hrs by agar well diffusion method; settings: MTCC 2470, 24 h
How it was run: (§1)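 Strains from MTCC; inoculum at 0.5 McFarland spread on Mueller-Hinton agar; 6 mm wells loaded with compound over 125–0.97 µg/mL; ciprofloxacin positive control (same range), DMSO negative control. Plates held 24 h at 37 °C; MIC taken as lowest concentration giving a clear inhibition zone. Triplicate runs, mean MIC reported.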

Staphylococcus aureus [4] = experiment: Antibacterial activity against Staphylococcus aureus MTCC 96 assessed as inhibition of bacterial growth incubated for 24 hrs by agar well diffusion method; settings: MTCC 96, 24 h; how it was run: as §1
Bacillus subtilis [5] = experiment: Antibacterial activity against Bacillus subtilis MTCC 121 assessed as inhibition of bacterial growth incubated for 24 hrs by agar well diffusion method; settings: MTCC 121, 24 h; how it was run: as §1
Escherichia coli [6] = experiment: Antibacterial activity against Escherichia coli MTCC 739 assessed as inhibition of bacterial growth incubated for 24 hrs by agar well diffusion method; settings: MTCC 739, 24 h; how it was run: as §1
Raoultella planticola [7] = experiment: Antibacterial activity against Klebsiella planticola MTCC 530 assessed as inhibition of bacterial growth incubated for 24 hrs by agar well diffusion method; settings: MTCC 530, 24 h; how it was run: as §1
Candida albicans [8] = experiment: Antifungal activity against Candida albicans MTCC 3017 assessed as inhibition of fungal growth incubated for 24 hrs by agar well diffusion method; settings: MTCC 3017, 24 h
How it was run: (§2)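 Candida strains from MTCC, pre-cultured and spread on Mueller Hinton agar. Wells received compound dissolved in 10% DMSO, 125–0.97 µg/mL; miconazole standard over the same range, DMSO negative control. After 24 h at 37 °C, MIC was read as the lowest concentration giving an inhibition zone. Duplicate experiments, means given.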

Candida albicans [9] = experiment: Antifungal activity against Candida albicans MTCC 1637 assessed as inhibition of fungal growth incubated for 24 hrs by agar well diffusion method; settings: MTCC 1637, 24 h; how it was run: as §2
Candida albicans [10] = experiment: Antifungal activity against Candida albicans MTCC 3018 assessed as inhibition of fungal growth incubated for 24 hrs by agar well diffusion method; settings: MTCC 3018, 24 h; how it was run: as §2
Candida parapsilosis [11] = experiment: Antifungal activity against Candida parapsilosis MTCC 1744 assessed as inhibition of fungal growth incubated for 24 hrs by agar well diffusion method; settings: Lodderomyces parapsilosis, MTCC 1744, 24 h; how it was run: as §2
Nakaseomyces glabratus [12] = experiment: Antifungal activity against Candida glabrata MTCC 3019 assessed as inhibition of fungal growth incubated for 24 hrs by agar well diffusion method; settings: MTCC 3019, 24 h; how it was run: as §2
Micrococcus luteus [13] = experiment: Bactericidal activity against Micrococcus luteus MTCC 2470 assessed as bacterial killing incubated for 24 hrs; settings: MTCC 2470, 24 h
How it was run: (§3)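 Broth tube assay: compound at 0–125 µg/mL in Mueller Hinton broth, overnight culture added to 0.5 McFarland (1.5 × 10^8 cfu/mL), held 24 h at 37 °C. 10 µL from each tube plated on Mueller Hinton agar. MBC is the lowest concentration that kills the strain. Duplicates, means reported.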

Staphylococcus aureus [14] = experiment: Bactericidal activity against Staphylococcus aureus MLS-16 MTCC 2940 assessed as bacterial killing incubated for 24 hrs; settings: MLS-16 MTCC 2940, 24 h; how it was run: as §3
Bacillus subtilis [15] = experiment: Bactericidal activity against Bacillus subtilis MTCC 121 assessed as bacterial killing incubated for 24 hrs; settings: MTCC 121, 24 h; how it was run: as §3
Escherichia coli [16] = experiment: Bactericidal activity against Escherichia coli MTCC 739 assessed as bacterial killing incubated for 24 hrs; settings: MTCC 739, 24 h; how it was run: as §3
Pseudomonas aeruginosa [17] = experiment: Bactericidal activity against Pseudomonas aeruginosa MTCC 2453 assessed as bacterial killing incubated for 24 hrs; settings: MTCC 2453, 24 h; how it was run: as §3
Raoultella planticola [18] = experiment: Bactericidal activity against Klebsiella planticola MTCC 530 assessed as bacterial killing incubated for 24 hrs; settings: MTCC 530, 24 h; how it was run: as §3
Pichia kudriavzevii [19] = experiment: Antifungal activity against Candida krusei MTCC 3020 assessed as inhibition of fungal growth incubated for 24 hrs by agar well diffusion method; settings: MTCC 3020, 24 h; how it was run: as §2
Pichia kudriavzevii [20] = experiment: Fungicidal activity against Candida krusei MTCC 3020 assessed as fungal killing incubated for 24 hrs; settings: MTCC 3020, 24 h
How it was run: (§4)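 Compound at 125–0.97 µg/mL in Mueller Hinton broth in microcentrifuge tubes, each Candida strain added, held 24 h at 37 °C. 10 µL of the treated suspension plated on Mueller Hinton agar and incubated a further 24 h at 37 °C. MFC is the lowest concentration that kills the strain. Duplicates, means reported.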

Candida albicans [21] = experiment: Fungicidal activity against Candida albicans MTCC 183 assessed as fungal killing incubated for 24 hrs; how it was run: as §4
Candida albicans [22] = experiment: Fungicidal activity against Candida albicans MTCC 227 assessed as fungal killing incubated for 24 hrs; settings: MTCC 227, 24 h; how it was run: as §4
Candida albicans [23] = experiment: Fungicidal activity against Candida albicans MTCC 1637 assessed as fungal killing incubated for 24 hrs; settings: MTCC 1637, 24 h; how it was run: as §4
Candida albicans [24] = experiment: Fungicidal activity against Candida albicans MTCC 4748 assessed as fungal killing incubated for 24 hrs; settings: MTCC 4748, 24 h; how it was run: as §4
Candida albicans [25] = experiment: Fungicidal activity against Candida albicans MTCC 7315 assessed as fungal killing incubated for 24 hrs; settings: MTCC 7315, 24 h; how it was run: as §4
Candida parapsilosis [26] = experiment: Fungicidal activity against Candida parapsilosis MTCC 1744 assessed as fungal killing incubated for 24 hrs; settings: Lodderomyces parapsilosis, MTCC 1744, 24 h; how it was run: as §4
Nakaseomyces glabratus [27] = experiment: Fungicidal activity against Candida glabrata MTCC 3019 assessed as fungal killing incubated for 24 hrs; settings: MTCC 3019, 24 h; how it was run: as §4
Staphylococcus aureus [28] = experiment: Ratio of MBC to MIC against Staphylococcus aureus MLS-16 MTCC 2940
Candida albicans [29] = experiment: Ratio of MFC to MIC against Candida albicans MTCC 227
How it was run: (§5)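 MIC by agar well diffusion: Candida lawns on Mueller-Hinton agar, wells loaded with compound in 10% DMSO (125–0.97 µg/mL), 24 h at 37 °C, lowest concentration giving an inhibition zone. MFC: compound in Mueller-Hinton broth (125–0.97 µg/mL) with yeast, 24 h at 37 °C, 10 µL plated on agar, lowest killing concentration after 24 h. Ratio is MFC/MIC.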

Candida albicans [30] = experiment: Ratio of MFC to MIC against Candida albicans MTCC 1637
Candida albicans [31] = experiment: Ratio of MFC to MIC against Candida albicans MTCC 3018; how it was run: as §5
Candida parapsilosis [32] = experiment: Ratio of MFC to MIC against Candida parapsilosis MTCC 1744; how it was run: as §5
Nakaseomyces glabratus [33] = experiment: Ratio of MFC to MIC against Candida glabrata MTCC 3019; how it was run: as §5
Escherichia coli [34] = experiment: Ratio of MBC to MIC for Escherichia coli MTCC 739
Pseudomonas aeruginosa [35] = experiment: Ratio of MBC to MIC for Pseudomonas aeruginosa MTCC 2453
Raoultella planticola [36] = experiment: Ratio of MBC to MIC for Klebsiella planticola MTCC 530

SMILES | Ratio (Staphylococcus aureus [1]) | Ratio (Micrococcus luteus [2]) | MIC (Micrococcus luteus [3]) | MIC (Staphylococcus aureus [4]) | MIC (Bacillus subtilis [5]) | MIC (Escherichia coli [6]) | MIC (Raoultella planticola [7]) | MIC (Candida albicans [8]) | MIC (Candida albicans [9]) | MIC (Candida albicans [10]) | MIC (Candida parapsilosis [11]) | MIC (Nakaseomyces glabratus [12]) | MBC (Micrococcus luteus [13]) | MBC (Staphylococcus aureus [14]) | MBC (Bacillus subtilis [15]) | MBC (Escherichia coli [16]) | MBC (Pseudomonas aeruginosa [17]) | MBC (Raoultella planticola [18]) | MIC (Pichia kudriavzevii [19]) | MFC (Pichia kudriavzevii [20]) | other results
COc1cc(/C=N/NC(=O)c2n[nH]c3c2Cc2ccccc2-3)ccc1O | 2 | 2 | 7.8 µg/mL (≈ 22.4 µM) | 3.9 µg/mL (≈ 11.2 µM) | 3.9 µg/mL (≈ 11.2 µM) | 7.8 µg/mL (≈ 22.4 µM) | 3.9 µg/mL (≈ 11.2 µM) | 7.8 µg/mL (≈ 22.4 µM) | 15.6 µg/mL (≈ 44.8 µM) | 15.6 µg/mL (≈ 44.8 µM) | 15.6 µg/mL (≈ 44.8 µM) | 3.9 µg/mL (≈ 11.2 µM) | 15.6 µg/mL (≈ 44.8 µM) | 15.6 µg/mL (≈ 44.8 µM) | 7.8 µg/mL (≈ 22.4 µM) | 15.6 µg/mL (≈ 44.8 µM) | 15.6 µg/mL (≈ 44.8 µM) | 7.8 µg/mL (≈ 22.4 µM) | 15.6 µg/mL (≈ 44.8 µM) | 31.2 µg/mL (≈ 89.6 µM) | MFC (Candida albicans [21]): inactive; MFC (Candida albicans [22]): 15.6 µg/mL (≈ 44.8 µM); MFC (Candida albicans [23]): 31.2 µg/mL (≈ 89.6 µM); MFC (Candida albicans [24]): 7.8 µg/mL (≈ 22.4 µM); MFC (Candida albicans [25]): 15.6 µg/mL (≈ 44.8 µM); MFC (Candida parapsilosis [26]): 31.2 µg/mL (≈ 89.6 µM); MFC (Nakaseomyces glabratus [27]): 7.8 µg/mL (≈ 22.4 µM); Ratio (Staphylococcus aureus [28]): 2; Ratio (Candida albicans [29]): 2; Ratio (Candida albicans [30]): 2; Ratio (Candida albicans [31]): 2; Ratio (Candida parapsilosis [32]): 2; Ratio (Nakaseomyces glabratus [33]): 2; Ratio (Escherichia coli [34]): 2; Ratio (Pseudomonas aeruginosa [35]): 2; Ratio (Raoultella planticola [36]): 2
O=C(N/N=C/c1ccc(O)cc1)c1n[nH]c2c1Cc1ccccc1-2 | 2 | 2 | 7.8 µg/mL (≈ 24.5 µM) | 3.9 µg/mL (≈ 12.3 µM) | 7.8 µg/mL (≈ 24.5 µM) | 3.9 µg/mL (≈ 12.3 µM) | 7.8 µg/mL (≈ 24.5 µM) | 7.8 µg/mL (≈ 24.5 µM) | 15.6 µg/mL (≈ 49 µM) | 7.8 µg/mL (≈ 24.5 µM) | 15.6 µg/mL (≈ 49 µM) | > 31.2 µg/mL | 15.6 µg/mL (≈ 49 µM) | 7.8 µg/mL (≈ 24.5 µM) | 15.6 µg/mL (≈ 49 µM) | 7.8 µg/mL (≈ 24.5 µM) | 15.6 µg/mL (≈ 49 µM) | 15.6 µg/mL (≈ 49 µM) | 15.6 µg/mL (≈ 49 µM) | 31.2 µg/mL (≈ 98 µM) | MFC (Candida albicans [21]): inactive; MFC (Candida albicans [22]): 15.6 µg/mL (≈ 49 µM); MFC (Candida albicans [23]): 31.2 µg/mL (≈ 98 µM); MFC (Candida albicans [24]): > 62.5 µg/mL; MFC (Candida albicans [25]): 31.2 µg/mL (≈ 98 µM); MFC (Candida parapsilosis [26]): 31.2 µg/mL (≈ 98 µM); MFC (Nakaseomyces glabratus [27]): > 62.5 µg/mL; Ratio (Staphylococcus aureus [28]): 2; Ratio (Candida albicans [29]): 2; Ratio (Candida albicans [30]): 2; Ratio (Candida albicans [31]): 2; Ratio (Candida parapsilosis [32]): 2; Ratio (Nakaseomyces glabratus [33]): 2; Ratio (Escherichia coli [34]): 2; Ratio (Pseudomonas aeruginosa [35]): 2; Ratio (Raoultella planticola [36]): 2
